Test results published in ChEMBL document CHEMBL4673214, “Synthesis and antibacterial bioactivities of cationic deacetyl linezolid amphiphiles” (Eur J Med Chem, 2018).
Active and inactive are the calls of the source. No cut-off for these calls is given here.

Experiments:
Escherichia coli [1] = assay: Resistance ratio of compound MIC for Escherichia coli ATCC 25922 after 20 passages to compound MIC for Escherichia coli ATCC 25922 after 16 to 20 hrs by CLSI-based broth microdilution method; assay type: functional
Outline: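 Serial passaging: after each 24 h MIC assay, cells grown at 1/2 MIC were transferred and the MIC assayed again, for 20 passages. Done with S. aureus, E. coli and MRSA. MIC plotted against days of passage. Experiment repeated twice.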

Escherichia coli [2] = assay: Antibacterial activity against Escherichia coli ATCC 25922 assessed as reduction in bacterial growth incubated 16 to 20 hrs by CLSI-based broth microdilution method; assay type: functional; details: time 16-20 hrs
Outline: (§1)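 Broth microdilution following CLSI, in cation-adjusted Mueller-Hinton broth. Inoculum from a 4-6 h culture (~10^8 CFU/mL), diluted to ~10^6 CFU/mL. Water stocks were serially diluted in MHB (256 to 0.5 µg/mL) and mixed 1:1 with the inoculum. Plates ran 16-20 h at 37 °C. MIC was read visually. Each concentration was tested in duplicate, and the experiment was repeated at least twice.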

Cell membrane [3] = assay: Induction of cytoplasmic membrane depolarization in Staphylococcus aureus ATCC 29213 at 20 ug/ml measured for 12 mins by DiSC35 dye-based fluorescence assay; assay type: subcellular; details: dose 20.0 µg/ml
Outline: (§2)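 Mid-log bacteria were washed and resuspended at ~10^8 CFU/mL: S. aureus in PBS, E. coli in 5 mM HEPES/5 mM glucose/100 mM KCl (1:1:1). Cells were loaded with diSC35 (10 µM stock) for 30 min (S. aureus) or 40 min (E. coli, plus EDTA). Fluorescence (ex 622/em 670 nm) was read for an 8 min baseline, then every 2 min for 12 min after compound at 20 µg/mL final. Water served as control.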

Cell membrane [4] = assay: Induction of cytoplasmic membrane depolarization in Escherichia coli ATCC 25922 at 20 ug/ml measured for 12 mins by DiSC35 dye-based fluorescence assay; assay type: subcellular; details: dose 20.0 µg/ml; outline: as §2
Cell membrane [5] = assay: Induction of outer membrane permeabilization in Escherichia coli ATCC 25922 at 20 ug/ml measured for 12 mins by NPN dye based fluorescence assay; details: dose 20.0 µg/ml
Outline: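 Mid-log E. coli in HEPES/glucose/KCl at ~10^8 CFU/mL was preincubated 40 min with N-phenylnaphthylamine (10 µM stock). Fluorescence (ex 350/em 420 nm) was read for an 8 min baseline, then every 2 min for 12 min after compound at 20 µg/mL final. Water served as control.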

Cell membrane [6] = assay: Induction of inner membrane permeabilization in Escherichia coli ATCC 25922 at 20 ug/ml measured for 12 mins by propidium iodide staining based fluorescence microscopic analysis; details: dose 20.0 µg/ml
Outline: (§3)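 Mid-log bacteria were washed and resuspended at ~10^8 CFU/mL and preincubated with propidium iodide (10 µM stock) for 30 min (S. aureus) or 40 min (E. coli). Fluorescence (ex 535/em 617 nm) was read on a plate for an 8 min baseline, then every 2 min for 12 min after compound at 20 µg/mL final. Water served as control.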

Cell membrane [7] = assay: Induction of inner membrane permeabilization in Staphylococcus aureus ATCC 29213 at 20 ug/ml measured for 12 mins by propidium iodide staining based fluorescence microscopic analysis; details: dose 20.0 µg/ml; outline: as §3
Escherichia coli [8] = assay: Antibiofilm activity against Escherichia coli ATCC 25922 assessed as inhibition of biofilm formation incubated for 24 hrs by crystal violet staining assay; assay type: functional
Outline: (§4)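 Twofold serial dilutions in MHB received 1:1000-diluted exponential-phase bacteria and were incubated 24 h at 37 °C. Wells were rinsed, stained with 0.1% crystal violet for 10 min and dissolved in ethanol, and OD540 was read. MBIC80 was the concentration inhibiting 80% of biofilm formation versus untreated wells, taken from dose-response curves.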

Staphylococcus aureus [9] = assay: Antibiofilm activity against Staphylococcus aureus ATCC 29213 assessed as inhibition of biofilm formation incubated for 24 hrs by crystal violet staining assay; assay type: functional; outline: as §4
Escherichia coli [10] = assay: Antibiofilm activity against 24 hrs preformed biofilm of Escherichia coli ATCC 25922 assessed as eradication of preformed biofilm incubated for 24 hrs by crystal violet staining assay; assay type: functional
Staphylococcus aureus [11] = assay: Antibiofilm activity against 24 hrs preformed biofilm of Staphylococcus aureus ATCC 29213 assessed as eradication of preformed biofilm incubated for 24 hrs by crystal violet staining assay; assay type: functional
[12] = Hemolytic activity in sheep RBC incubated for 1 hr; assay type: ADME, cell-based, Ovis aries, Erythrocyte; details: sheep red blood cells (erythrocytes)
Outline: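 Sheep RBCs were resuspended at 5% in PBS and mixed 3:1 with serial dilutions (2560 to 5 µg/mL, pre-mixing levels), then incubated 1 h at 37 °C. After centrifugation, supernatant A540 was read. Hemolysis % was calculated as (A−A0)/(Atotal−A0)×100, with untreated RBCs as 0% and 0.1% Triton X-100 as total lysis.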

Enterobacteriaceae [13] = assay: Antibacterial activity against NDM1 producing carbapenem-resistant Enterobacteriaceae clinical isolate 10 assessed as reduction in bacterial growth incubated for 16 to 20 hrs by CLSI-based broth microdilution method; assay type: functional; details: time 16-20 hrs
Outline: (§5)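 Clinical isolates tested by broth microdilution in cation-adjusted Mueller-Hinton broth. Cultures grown 4-6 h (~10^8 CFU/mL) were diluted to ~10^6 CFU/mL and mixed 1:1 with compound serial dilutions made from 256 down to 0.5 µg/mL (pre-mixing). Plates held at 37 °C for 16-20 h, then read for growth. Each concentration run in duplicate, whole experiment at least twice.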

Enterobacteriaceae [14] = assay: Antibacterial activity against NDM1 producing carbapenem-resistant Enterobacteriaceae clinical isolate 8 assessed as reduction in bacterial growth incubated for 16 to 20 hrs by CLSI-based broth microdilution method; assay type: functional; details: time 16-20 hrs; outline: as §5
Enterobacteriaceae [15] = assay: Antibacterial activity against NDM1 producing carbapenem-resistant Enterobacteriaceae clinical isolate 7 assessed as reduction in bacterial growth incubated for 16 to 20 hrs by CLSI-based broth microdilution method; assay type: functional; details: time 16-20 hrs; outline: as §5
Enterobacteriaceae [16] = assay: Antibacterial activity against NDM1 producing carbapenem-resistant Enterobacteriaceae clinical isolate 6 assessed as reduction in bacterial growth incubated for 16 to 20 hrs by CLSI-based broth microdilution method; assay type: functional; details: time 16-20 hrs; outline: as §5
Enterobacteriaceae [17] = assay: Antibacterial activity against NDM1 producing carbapenem-resistant Enterobacteriaceae clinical isolate 5 assessed as reduction in bacterial growth incubated for 16 to 20 hrs by CLSI-based broth microdilution method; assay type: functional; details: time 16-20 hrs; outline: as §5
Enterobacteriaceae [18] = assay: Antibacterial activity against NDM1 producing carbapenem-resistant Enterobacteriaceae clinical isolate 4 assessed as reduction in bacterial growth incubated for 16 to 20 hrs by CLSI-based broth microdilution method; assay type: functional; details: time 16-20 hrs; outline: as §5
Enterobacteriaceae [19] = assay: Antibacterial activity against NDM1 producing carbapenem-resistant Enterobacteriaceae clinical isolate 3 assessed as reduction in bacterial growth incubated for 16 to 20 hrs by CLSI-based broth microdilution method; assay type: functional; details: time 16-20 hrs; outline: as §5
Enterobacteriaceae [20] = assay: Antibacterial activity against NDM1 producing carbapenem-resistant Enterobacteriaceae clinical isolate 2 assessed as reduction in bacterial growth incubated for 16 to 20 hrs by CLSI-based broth microdilution method; assay type: functional; details: time 16-20 hrs; outline: as §5
Enterobacteriaceae [21] = assay: Antibacterial activity against NDM1 producing carbapenem-resistant Enterobacteriaceae clinical isolate 1 assessed as reduction in bacterial growth incubated for 16 to 20 hrs by CLSI-based broth microdilution method; assay type: functional; details: time 16-20 hrs; outline: as §5
Klebsiella pneumoniae [22] = assay: Antibacterial activity against carbapenem-resistant Klebsiella pneumoniae clinical isolate 10 assessed as reduction in bacterial growth incubated for 16 to 20 hrs by CLSI-based broth microdilution method; assay type: functional; details: time 16-20 hrs; outline: as §5
Klebsiella pneumoniae [23] = assay: Antibacterial activity against carbapenem-resistant Klebsiella pneumoniae clinical isolate 9 assessed as reduction in bacterial growth incubated for 16 to 20 hrs by CLSI-based broth microdilution method; assay type: functional; details: time 16-20 hrs; outline: as §5
Klebsiella pneumoniae [24] = assay: Antibacterial activity against carbapenem-resistant Klebsiella pneumoniae clinical isolate 8 assessed as reduction in bacterial growth incubated for 16 to 20 hrs by CLSI-based broth microdilution method; assay type: functional; details: time 16-20 hrs; outline: as §5
Klebsiella pneumoniae [25] = assay: Antibacterial activity against carbapenem-resistant Klebsiella pneumoniae clinical isolate 7 assessed as reduction in bacterial growth incubated for 16 to 20 hrs by CLSI-based broth microdilution method; assay type: functional; details: time 16-20 hrs; outline: as §5
Klebsiella pneumoniae [26] = assay: Antibacterial activity against carbapenem-resistant Klebsiella pneumoniae clinical isolate 6 assessed as reduction in bacterial growth incubated for 16 to 20 hrs by CLSI-based broth microdilution method; assay type: functional; details: time 16-20 hrs; outline: as §5
Klebsiella pneumoniae [27] = assay: Antibacterial activity against carbapenem-resistant Klebsiella pneumoniae clinical isolate 5 assessed as reduction in bacterial growth incubated for 16 to 20 hrs by CLSI-based broth microdilution method; assay type: functional; details: time 16-20 hrs; outline: as §5
Klebsiella pneumoniae [28] = assay: Antibacterial activity against carbapenem-resistant Klebsiella pneumoniae clinical isolate 4 assessed as reduction in bacterial growth incubated for 16 to 20 hrs by CLSI-based broth microdilution method; assay type: functional; details: time 16-20 hrs; outline: as §5
Klebsiella pneumoniae [29] = assay: Antibacterial activity against carbapenem-resistant Klebsiella pneumoniae clinical isolate 3 assessed as reduction in bacterial growth incubated for 16 to 20 hrs by CLSI-based broth microdilution method; assay type: functional; details: time 16-20 hrs; outline: as §5
Klebsiella pneumoniae [30] = assay: Antibacterial activity against carbapenem-resistant Klebsiella pneumoniae clinical isolate 2 assessed as reduction in bacterial growth incubated for 16 to 20 hrs by CLSI-based broth microdilution method; assay type: functional; details: time 16-20 hrs; outline: as §5
Enterobacteriaceae [31] = assay: Antibacterial activity against NDM1 producing carbapenem-resistant Enterobacteriaceae clinical isolate 9 assessed as reduction in bacterial growth incubated for 16 to 20 hrs by CLSI-based broth microdilution method; assay type: functional; details: time 16-20 hrs; outline: as §5
Salmonella enterica = assay: Antibacterial activity against Salmonella enterica ATCC 8387 assessed as reduction in bacterial growth incubated for 16 to 20 hrs by CLSI-based broth microdilution method; assay type: functional; details: time 16-20 hrs; outline: as §1
Klebsiella pneumoniae [32] = assay: Antibacterial activity against carbapenem-resistant Klebsiella pneumoniae clinical isolate 1 assessed as reduction in bacterial growth incubated for 16 to 20 hrs by CLSI-based broth microdilution method; assay type: functional; details: time 16-20 hrs; outline: as §5

COLISTIN gave a Ratio (Escherichia coli [1]) of 32 and an MIC (Escherichia coli [2]) of 0.5 µg/mL.
For `CC(=O)NC[C@H]1CN(c2ccc(N3CCOCC3)c(F)c2)C(=O)O1` [LINEZOLID], the Activity (Cell membrane [3]) was “inactive”, the Activity (Cell membrane [4]) was “inactive” and the Activity (Cell membrane [5]) was “inactive”. The Activity (Cell membrane [6]) was “inactive”, the Activity (Cell membrane [7]) was “inactive” and the MBIC80 (Escherichia coli [8]) was >128 µg/mL. The MBIC90 (Escherichia coli [8]) was >128 µg/mL, the MBIC80 (Staphylococcus aureus [9]) was 26.8 µg/mL and the MBIC90 (Staphylococcus aureus [9]) was 36.1 µg/mL. The MBEC (Escherichia coli [10]) was >128 µg/mL, the MBEC80 (Escherichia coli [10]) was >128 µg/mL and the MBEC90 (Escherichia coli [10]) was >128 µg/mL. For the same compound, the MBEC (Staphylococcus aureus [11]) was >128 µg/mL, the MBEC80 (Staphylococcus aureus [11]) was >128 µg/mL and the MBEC90 (Staphylococcus aureus [11]) was >128 µg/mL. For the same compound, the HC50 at 1 h [12] was 550 µg/mL, the MIC (Enterobacteriaceae [13]) was > 64 µg/mL and the MIC (Enterobacteriaceae [14]) was > 64 µg/mL. For the same compound, the MIC (Enterobacteriaceae [15]) was > 64 µg/mL, the MIC (Enterobacteriaceae [16]) was > 64 µg/mL and the MIC (Enterobacteriaceae [17]) was > 64 µg/mL. The MIC (Enterobacteriaceae [18]) was > 64 µg/mL, the MIC (Enterobacteriaceae [19]) was > 64 µg/mL and the MIC (Enterobacteriaceae [20]) was > 64 µg/mL. For the same compound, the MIC (Enterobacteriaceae [21]) was > 64 µg/mL, the MIC (Klebsiella pneumoniae [22]) was > 64 µg/mL and the MIC (Klebsiella pneumoniae [23]) was > 64 µg/mL. For the same compound, the MIC (Klebsiella pneumoniae [24]) was > 64 µg/mL, the MIC (Klebsiella pneumoniae [25]) was > 64 µg/mL and the MIC (Klebsiella pneumoniae [26]) was > 64 µg/mL. The MIC (Klebsiella pneumoniae [27]) was > 64 µg/mL, the MIC (Klebsiella pneumoniae [28]) was > 64 µg/mL and the MIC (Klebsiella pneumoniae [29]) was > 64 µg/mL. For the same compound, the MIC (Klebsiella pneumoniae [30]) was > 64 µg/mL, the MIC (Enterobacteriaceae [31]) was > 64 µg/mL and the MIC (Salmonella enterica) was > 64 µg/mL. The MIC (Escherichia coli [2]) was > 64 µg/mL and the MIC (Klebsiella pneumoniae [32]) was > 64 µg/mL.
